In one data set the test system is class I HDACs. The following applies: cited from earlier work.
Another data set deals with HDAC3 (Homo sapiens, UniProt O15379). The experiment in a line: Western blot analysis of HDAC3 degradation in breast cancer cells. It is filed as cell-based. The procedure, abridged: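 MDA-MB-468 cells were treated with test compound for 14 h, and HDAC3 was assessed by western blot with band intensity normalized to α-tubulin. For the mechanism arm, cells were pretreated for 1 h with 1 μM MG132 or 10 μM VHL032 before 125 nM compound. A time course used 125 nM. For washout, cells got 125 nM for 14 h, then drug-free medium for additional time.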
Sequence of HDAC3 (O15379 whole entry): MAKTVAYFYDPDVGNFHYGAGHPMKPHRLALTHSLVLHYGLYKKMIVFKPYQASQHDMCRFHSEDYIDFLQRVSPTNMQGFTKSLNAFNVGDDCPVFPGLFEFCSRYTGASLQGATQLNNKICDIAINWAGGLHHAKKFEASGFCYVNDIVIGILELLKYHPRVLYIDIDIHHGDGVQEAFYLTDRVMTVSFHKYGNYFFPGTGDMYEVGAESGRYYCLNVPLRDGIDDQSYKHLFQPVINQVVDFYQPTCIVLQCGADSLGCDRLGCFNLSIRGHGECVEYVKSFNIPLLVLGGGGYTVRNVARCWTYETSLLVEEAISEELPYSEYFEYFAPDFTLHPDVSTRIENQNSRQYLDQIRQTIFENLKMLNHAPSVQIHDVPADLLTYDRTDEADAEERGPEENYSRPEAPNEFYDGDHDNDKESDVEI
Sequence of HDAC3 (Q9Y618 whole entry partner): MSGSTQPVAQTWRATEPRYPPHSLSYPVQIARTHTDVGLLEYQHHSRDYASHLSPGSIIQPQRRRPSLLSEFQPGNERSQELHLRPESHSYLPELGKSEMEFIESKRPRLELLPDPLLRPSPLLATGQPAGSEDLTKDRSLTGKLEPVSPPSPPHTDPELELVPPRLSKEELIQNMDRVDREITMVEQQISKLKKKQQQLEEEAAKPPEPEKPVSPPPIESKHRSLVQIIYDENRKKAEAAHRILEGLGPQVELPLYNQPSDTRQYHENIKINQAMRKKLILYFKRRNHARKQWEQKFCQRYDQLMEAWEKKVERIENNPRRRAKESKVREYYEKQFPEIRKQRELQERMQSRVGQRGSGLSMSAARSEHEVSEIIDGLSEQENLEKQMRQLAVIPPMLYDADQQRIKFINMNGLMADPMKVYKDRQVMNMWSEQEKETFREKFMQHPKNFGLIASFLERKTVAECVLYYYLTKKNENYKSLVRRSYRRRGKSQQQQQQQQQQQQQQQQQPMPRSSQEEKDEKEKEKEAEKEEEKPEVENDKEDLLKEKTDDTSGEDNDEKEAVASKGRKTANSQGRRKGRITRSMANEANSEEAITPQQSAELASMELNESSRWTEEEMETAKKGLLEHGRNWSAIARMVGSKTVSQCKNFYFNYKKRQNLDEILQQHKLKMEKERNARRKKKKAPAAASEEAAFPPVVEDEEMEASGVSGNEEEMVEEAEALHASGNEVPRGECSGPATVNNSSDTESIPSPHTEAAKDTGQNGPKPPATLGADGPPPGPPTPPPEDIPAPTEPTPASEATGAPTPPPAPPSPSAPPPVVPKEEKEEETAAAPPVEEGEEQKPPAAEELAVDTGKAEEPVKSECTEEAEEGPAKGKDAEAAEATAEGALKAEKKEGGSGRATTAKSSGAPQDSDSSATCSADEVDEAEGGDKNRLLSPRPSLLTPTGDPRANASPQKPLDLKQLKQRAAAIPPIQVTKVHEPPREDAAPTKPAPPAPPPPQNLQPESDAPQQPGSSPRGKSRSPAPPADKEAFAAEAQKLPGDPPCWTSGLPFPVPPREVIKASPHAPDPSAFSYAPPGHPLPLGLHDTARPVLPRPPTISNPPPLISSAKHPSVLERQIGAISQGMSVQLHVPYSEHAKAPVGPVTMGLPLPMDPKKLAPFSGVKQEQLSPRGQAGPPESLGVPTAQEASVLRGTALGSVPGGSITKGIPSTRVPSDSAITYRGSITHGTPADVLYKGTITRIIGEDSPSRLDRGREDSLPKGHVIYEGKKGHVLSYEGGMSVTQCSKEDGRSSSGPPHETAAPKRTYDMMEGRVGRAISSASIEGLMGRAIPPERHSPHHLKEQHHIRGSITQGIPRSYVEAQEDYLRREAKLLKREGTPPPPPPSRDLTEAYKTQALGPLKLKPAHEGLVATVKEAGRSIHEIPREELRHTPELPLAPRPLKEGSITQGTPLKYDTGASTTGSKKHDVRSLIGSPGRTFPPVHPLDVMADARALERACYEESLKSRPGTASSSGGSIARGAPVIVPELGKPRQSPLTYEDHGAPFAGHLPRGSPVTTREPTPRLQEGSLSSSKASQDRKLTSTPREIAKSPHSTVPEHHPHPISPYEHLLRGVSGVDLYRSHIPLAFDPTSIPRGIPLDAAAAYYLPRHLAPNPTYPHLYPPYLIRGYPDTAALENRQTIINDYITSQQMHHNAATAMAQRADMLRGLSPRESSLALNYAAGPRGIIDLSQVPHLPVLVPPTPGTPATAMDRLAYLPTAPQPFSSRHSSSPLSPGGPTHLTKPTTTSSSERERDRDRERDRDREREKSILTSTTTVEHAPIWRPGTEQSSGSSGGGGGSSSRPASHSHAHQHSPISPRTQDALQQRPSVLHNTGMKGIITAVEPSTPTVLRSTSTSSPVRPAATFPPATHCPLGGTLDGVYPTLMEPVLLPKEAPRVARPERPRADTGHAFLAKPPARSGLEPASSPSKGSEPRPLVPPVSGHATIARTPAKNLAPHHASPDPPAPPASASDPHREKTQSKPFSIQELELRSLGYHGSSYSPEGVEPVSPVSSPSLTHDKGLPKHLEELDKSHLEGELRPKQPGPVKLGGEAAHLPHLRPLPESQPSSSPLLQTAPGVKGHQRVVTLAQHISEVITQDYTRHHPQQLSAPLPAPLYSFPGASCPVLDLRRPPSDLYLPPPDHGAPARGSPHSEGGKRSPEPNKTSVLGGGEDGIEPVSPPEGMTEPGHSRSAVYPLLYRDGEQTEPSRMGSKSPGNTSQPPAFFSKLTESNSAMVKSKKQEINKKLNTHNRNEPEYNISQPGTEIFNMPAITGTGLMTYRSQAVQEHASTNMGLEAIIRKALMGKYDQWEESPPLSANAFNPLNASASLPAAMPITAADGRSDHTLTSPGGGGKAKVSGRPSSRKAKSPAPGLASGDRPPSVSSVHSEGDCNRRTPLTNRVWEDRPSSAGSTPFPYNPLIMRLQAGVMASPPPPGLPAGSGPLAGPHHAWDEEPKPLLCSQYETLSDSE
(In general: A western blot detects proteins with antibodies after separation by electrophoresis.)

The test system of another data set is HCC1143. Description: Colony formation assay. The following applies: HCC1143 breast cancer cells. In kind it is cell-based. An outline of the steps: (§1)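 Cells were grown with test compound, and the medium with freshly added compound was replaced every five days until colonies reached suitable size. Colonies were then stained. Four biological replicates.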
The next data set can be described thus: Cytotoxicity. It is filed as cell-based. The following applies: Fig. S3.
The next data set deals with HDAC1 (Homo sapiens, UniProt Q13547). The experiment in a line: Western blot analysis of HDAC1 protein level in breast cancer cells. As to conditions: MDA-MB-468 cells, 14 h treatment. It is filed as cell-based. The procedure, abridged:
(§2)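 MDA-MB-468 cells were treated with test compound for 14 h, then the HDAC isoform protein level was assessed by western blot.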

Another data set concerns BT549. Description: Colony formation assay. In kind it is cell-based. As to conditions: BT549 breast cancer cells. The procedure, abridged:
as §1

Data set [1] concerns histone acetylation at H3K27 and H4K5. The experiment in a line: Western blot analysis of histone acetylation. It is filed as cell-based.
The next data set relates to MDA-MB-468 cells. The experiment in a line: Colony formation assay. It is filed as cell-based. The following applies: difference was moderate. An outline of the steps: as §1
The target in another data set is HDAC2 (Homo sapiens, UniProt Q92769). Description: Western blot analysis of HDAC2 protein level in breast cancer cells. In kind it is cell-based. The following applies: MDA-MB-468 cells, 14 h treatment. An outline of the steps:
as §2

The target of a further data set is T1, HDAC6 (Homo sapiens, UniProt Q9UBN7).
T1 sequence (Q9UBN7 1-1215): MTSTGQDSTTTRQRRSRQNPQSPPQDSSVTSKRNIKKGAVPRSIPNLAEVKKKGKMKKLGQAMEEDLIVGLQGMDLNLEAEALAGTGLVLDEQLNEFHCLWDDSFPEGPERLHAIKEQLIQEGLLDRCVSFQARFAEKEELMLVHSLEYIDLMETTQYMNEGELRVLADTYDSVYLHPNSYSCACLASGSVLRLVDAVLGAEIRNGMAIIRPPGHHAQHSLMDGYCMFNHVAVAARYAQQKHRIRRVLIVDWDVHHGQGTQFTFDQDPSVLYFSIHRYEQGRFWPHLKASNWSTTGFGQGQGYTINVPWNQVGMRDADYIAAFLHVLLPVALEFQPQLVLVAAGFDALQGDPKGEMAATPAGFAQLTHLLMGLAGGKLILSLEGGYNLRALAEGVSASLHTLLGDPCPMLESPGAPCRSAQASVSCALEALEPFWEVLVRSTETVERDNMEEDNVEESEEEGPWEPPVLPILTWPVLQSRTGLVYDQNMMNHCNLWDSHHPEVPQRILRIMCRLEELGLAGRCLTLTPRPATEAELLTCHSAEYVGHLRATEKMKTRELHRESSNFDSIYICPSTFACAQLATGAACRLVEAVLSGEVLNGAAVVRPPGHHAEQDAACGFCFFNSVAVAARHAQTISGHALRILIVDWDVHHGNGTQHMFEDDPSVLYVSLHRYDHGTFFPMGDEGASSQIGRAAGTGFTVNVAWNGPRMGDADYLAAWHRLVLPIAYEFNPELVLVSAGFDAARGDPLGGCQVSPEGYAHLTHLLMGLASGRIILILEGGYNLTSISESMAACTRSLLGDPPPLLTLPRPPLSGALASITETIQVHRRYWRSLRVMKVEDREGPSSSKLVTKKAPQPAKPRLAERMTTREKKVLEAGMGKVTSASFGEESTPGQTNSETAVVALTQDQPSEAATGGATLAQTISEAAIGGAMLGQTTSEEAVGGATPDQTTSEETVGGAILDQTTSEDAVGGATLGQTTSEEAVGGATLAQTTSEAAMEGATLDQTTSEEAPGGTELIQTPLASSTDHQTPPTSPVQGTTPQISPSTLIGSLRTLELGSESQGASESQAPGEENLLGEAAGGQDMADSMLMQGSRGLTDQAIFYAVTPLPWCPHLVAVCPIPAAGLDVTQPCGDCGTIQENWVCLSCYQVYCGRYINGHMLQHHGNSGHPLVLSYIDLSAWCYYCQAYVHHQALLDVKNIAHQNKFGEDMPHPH
Description: Western blot analysis of HDAC6 protein level in MDA-MB-468 cells. In kind it is cell-based. As to conditions: 14 h treatment. An outline of the steps:
as §2

Another data set deals with HDACs. The experiment in a line: HDAC-Glo I/II Assays. In kind it is biochemical. The following applies: Table S1.
The next data set has as its system T47D. Description: Colony formation assay. It is filed as cell-based. The following applies: T47D breast cancer cells. The procedure, abridged:
as §1

Sequence of HDAC2 (Q92769 whole entry): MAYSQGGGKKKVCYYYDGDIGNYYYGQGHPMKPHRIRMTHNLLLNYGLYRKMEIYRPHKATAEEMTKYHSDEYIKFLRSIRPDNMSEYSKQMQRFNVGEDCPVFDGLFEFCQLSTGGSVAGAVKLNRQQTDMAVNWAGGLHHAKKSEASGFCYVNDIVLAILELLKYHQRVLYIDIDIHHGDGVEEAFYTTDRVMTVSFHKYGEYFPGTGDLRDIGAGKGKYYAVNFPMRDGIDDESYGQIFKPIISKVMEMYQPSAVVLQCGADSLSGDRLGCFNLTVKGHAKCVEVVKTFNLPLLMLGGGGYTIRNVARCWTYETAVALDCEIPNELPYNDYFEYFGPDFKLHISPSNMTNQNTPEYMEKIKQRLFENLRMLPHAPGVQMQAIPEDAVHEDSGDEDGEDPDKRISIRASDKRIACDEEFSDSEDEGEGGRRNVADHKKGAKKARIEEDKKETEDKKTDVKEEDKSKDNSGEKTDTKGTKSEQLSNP
Sequence of HDAC1 (Q13547 whole entry, canonical isoform): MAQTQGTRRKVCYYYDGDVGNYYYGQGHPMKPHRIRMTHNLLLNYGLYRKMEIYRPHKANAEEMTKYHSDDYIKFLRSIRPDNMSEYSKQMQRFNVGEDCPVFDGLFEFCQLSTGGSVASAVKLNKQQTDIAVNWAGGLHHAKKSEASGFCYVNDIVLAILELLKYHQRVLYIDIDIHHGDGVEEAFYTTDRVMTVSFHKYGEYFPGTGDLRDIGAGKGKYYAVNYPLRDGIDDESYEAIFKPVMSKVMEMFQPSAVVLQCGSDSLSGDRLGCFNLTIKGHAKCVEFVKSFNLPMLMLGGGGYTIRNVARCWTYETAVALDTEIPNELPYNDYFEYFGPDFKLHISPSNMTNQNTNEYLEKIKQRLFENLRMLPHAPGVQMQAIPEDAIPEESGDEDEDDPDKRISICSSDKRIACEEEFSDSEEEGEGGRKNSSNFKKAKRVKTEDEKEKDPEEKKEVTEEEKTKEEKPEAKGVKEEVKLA

In the case of `CCCCNNC(=O)c1ccc(-c2ccccc2)cc1` [SR-3558], in the data set with class I HDACs (benzoylhydrazide ZBG), the “HDAC isozyme binding preference” value is “preferentially binds to HDAC3”. Also, the “inhibition of class I HDACs” value with class I HDACs is “potent and selective inhibitor”.
`CCCNNC(=O)c1ccc(-c2ccc(NC(=O)CCCCCCC(=O)N[C@H](C(=O)N3C[C@@H](O)C[C@@H]3C(=O)N[C@@H](C)c3ccc(-c4scnc4C)cc3)C(C)(C)C)cc2)cc1` [XZ9002-NC]: at HDAC3 (MDA-MB-468 cells, Fig. 2B), the HDAC3 degradation result is recorded as “did not induce HDAC3 degradation”.
As for `CCCNNC(=O)c1ccc(-c2ccc(NC(=O)CCCCCCC(=O)N[C@H](C(=O)N3C[C@H](O)C[C@H]3C(=O)N[C@@H](C)c3ccc(-c4scnc4C)cc3)C(C)(C)C)cc2)cc1` [XZ9002], the “suppression of clonogenic growth compared to XZ9002-NC” value with HCC1143, in the data set with BT549 and in the data set on T47D was “markedly more potent” in each case. Further, the “potency to induce cytotoxicity compared to 15” value in “Cytotoxicity” is “less potent”. Also, on HDAC1, the “change in protein level of HDAC1” value is listed as “no significant changes”. Further, the histone acetylation entry in [1] (Fig. 2A and Fig. S2, moderate effects compared to 15 and CRBN-based PROTACs) is listed as “dose-dependently increased”. Moreover, the “potency to induce histone hyperacetylation compared to 15” value in [1] (Fig. S2) is on record as “less potent”. The “inhibition of clonogenic growth compared to XZ9002-NC” value in the data set with MDA-MB-468 cells is “more effective”. Also, the “time for HDAC3 to rebound to the steady level after washout” value on HDAC3 (MDA-MB-468, 125 nM for 14 h then drug-free medium) is “more than 12 h”. Also, the HDAC3 degraded on HDAC3 (MDA-MB-468, 125 nM, 8 h treatment) amounted to 70%. Moreover, the “start of HDAC3 degradation” value at HDAC3 (MDA-MB-468, 125 nM, time course) is on record as at most 2 h. Further, on HDAC3 (MDA-MB-468, XZ9002 125 nM, MG132 1 μM for 1 h), the “HDAC3 degradation after pre-incubation with proteasome inhibitor MG132” value is “blocked”. Moreover, on HDAC3 (MDA-MB-468, XZ9002 125 nM, VH032 10 μM for 1 h), the “HDAC3 degradation after pre-incubation with VHL ligand VH032” value is recorded as “blocked”. For the same compound, the “change in protein level of HDAC2” value on HDAC2 was “no significant changes”. For the same compound, on HDAC6, the “change in protein level of HDAC6” value is listed as “no significant changes”. Further, the “binding of HDAC3 compared with other HDACs” value in the data set with HDACs is recorded as “more strongly”.

(Values after PMC7654701 (Chemical communications (Cambridge, England), 2020).)
